According to PubChem BioAssay:
Activity calls are given as the source filed them.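 Rule for the calls, unless noted: active = inhibition of the reporter signal at or above 50%; inactive = inhibition below 50%.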

Legend:
[1] = inhibitors of TNFa-induced NFkB p65 translocation, primary screen, imaging, HUVEC, MLSMR starter and 10KST1 sets (AID 438;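 active = inhibition above 20% together with a positive visual image hit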;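 note: compound added about 3h40 before a 20 min TNFalpha stimulation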;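 for inhibition: signal is the nuclear over cytoplasmic p65 intensity ratio per well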); details: HUVEC TNFa-induced p65 nuclear translocation; cell count: measured here: nuclei count (cytotoxicity indicator), at 2.08 µM; inhibition: at 2 µM, stronger effect = higher value, 0% TNFa-plus-vehicle, 100% no-TNFa wells
[2] = inhibitors of mutant huntingtin aggregation, primary screen, imaging, exon1htt(103Q)mCFP cells, high-content imaging (AID 483;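 active = visual image review flags a hit and inhibition of aggregation exceeds 20%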;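 note: compound exposure lasted 3 days before fixation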;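 for nuclei count: percent of the per-plate median nuclei count of sample wells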); details: exon1htt(103Q)mCFP cell line, aggregate imaging, at 2 µM; inhibition of aggregation: stronger effect = higher value; nuclei count: measured here: cell count, toxicity
[3] = inhibitors of E-selectin induction by TNFa, primary screen, imaging, HUVEC, immunofluorescence, MLSMR starter and 10KST1 sets (AID 487;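 active = visually confirmed hit in the image check and inhibition above 20%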;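 for inhibition: signal is fraction of cell area covered by stained E-selectin grains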;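 for nuclei count: 100% = median nuclei count of all wells on the same plate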); details: HUVEC TNFalpha-induced E-selectin immunofluorescence imaging, at 2 µM; inhibition: stronger effect = higher value; nuclei count: measured here: cell number, toxicity
[4] = molecular target: Voltage-gated potassium channel subunit beta-2 (Rattus norvegicus) (UniProt P62483); experiment: KvBeta enzyme negative modulators, primary screen, biochemical, NADPH fluorescence (AID 622;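 active = fluorescence slope higher than the sample average by over 3 SD, cut at about -0.22 in these data, passing the limit was not always enough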;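 note: slope of raw intensity against log time taken from 70 to 1610 s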); details: recombinant KvBeta, 4-cyanobenzaldehyde reduction, at 10 µM, stronger effect = higher value
[5] = molecular target: Voltage-gated potassium channel subunit beta-2 (Rattus norvegicus) (UniProt P62483); experiment: KvBeta positive modulators, primary screen, biochemical, NADPH fluorescence (AID 623;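 active = NADPH fluorescence slope more negative than the mean of all samples by about 3 SD, 99.7% confidence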;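 note: fluorescence intensity change per second fitted from 20 to 320 s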); details: Recombinant KvBeta, NADPH fluorescence decrease slope, 10 min; at 10 µM; stronger effect = lower value
[6] = molecular target: Alpha-2C adrenergic receptor (Homo sapiens) (UniProt P18825); experiment: modulators of alpha2C/GIRK thallium flux, primary screen, cell-based, HEK293 alpha2C/GIRK1/2 (AID 624;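 active = fluorescence slope after compound addition differing from the mean of all screened samples at 99.7% confidence, in either direction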;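 note: slope of fluorescence ratio to pre-addition baseline per second over 15 to 24 s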); details: thallium flux BTC fluorescence, at 10 µM, actives lie on both sides
[7] = inhibitors of larval lipid processing in zebrafish, primary screen, whole organism, PED6 fluorescence, gall bladder and intestine (AID 686;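 active = a full or partial loss of lipid-probe fluorescence in the fish gall bladder, intestine or both, judged by eye; inactive = no fluorescence loss, or compound toxic to the fish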;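 note: larvae 5 to 7 days old with five fish per well; signal comes from phospholipase A2 cleavage of quenched PED6 carried via bile; overnight exposure to compound and PED6 before scoring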); details: Zebrafish larvae PED6 lipid processing, fluorescence scoring; screened at 20 µM (by protocol)
Outline: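 Doses: 20 µM single dose. Test system: live zebrafish larvae aged 5-7 days, whole organism. Quantity: five larvae per well. Measured by: By-eye fluorescence microscopy. Reagent: ingested quenched lipid PED6 at 100 nM. Read-out: visual per-well fluorescence inhibition score. Times: overnight exposure of larvae to compound plus PED6.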

[8] = inhibitors of Sendai virus-induced IRF3 signaling, primary screen, TLR/RLR signaling modifier project, cell-based, Sendai virus stimulus, luciferase, 10K MLSCN set (AID 602276;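 active = inhibition at or above 50% at 10 µM; inactive = inhibition below 50%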;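 note: firefly luciferase from ISG56 promoter only with Renilla not read in this screen; 0% = Sendai virus plus DMSO and 100% = medium plus DMSO without virus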); details: HEK293 RL24 IRF3 luciferase reporter, at 10 µM, stronger effect = higher value
[9] = inhibitors of poly I:C-induced TLR3 signaling, primary screen, cell-based, poly I:C stimulus, luciferase, 10K MLSCN set (AID 602277); details: HEK293-TLR3 RL24 IRF3 luciferase reporter, at 10 µM, stronger effect = higher value

Chain of Alpha-2C adrenergic receptor (Homo sapiens) (P18825 whole entry, looked up): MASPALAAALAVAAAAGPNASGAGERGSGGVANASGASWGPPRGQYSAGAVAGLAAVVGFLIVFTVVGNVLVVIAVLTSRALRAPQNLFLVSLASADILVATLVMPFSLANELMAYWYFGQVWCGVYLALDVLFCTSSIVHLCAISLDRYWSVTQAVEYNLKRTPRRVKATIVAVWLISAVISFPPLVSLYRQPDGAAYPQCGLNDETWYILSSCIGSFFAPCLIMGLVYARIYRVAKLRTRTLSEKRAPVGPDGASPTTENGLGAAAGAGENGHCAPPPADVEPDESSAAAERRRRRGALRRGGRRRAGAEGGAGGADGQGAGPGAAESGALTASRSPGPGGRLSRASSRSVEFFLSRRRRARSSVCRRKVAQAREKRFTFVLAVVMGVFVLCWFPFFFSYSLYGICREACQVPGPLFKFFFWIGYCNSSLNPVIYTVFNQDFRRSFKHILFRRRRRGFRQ
Chain of Voltage-gated potassium channel subunit beta-2 (Rattus norvegicus) (P62483 whole entry, looked up): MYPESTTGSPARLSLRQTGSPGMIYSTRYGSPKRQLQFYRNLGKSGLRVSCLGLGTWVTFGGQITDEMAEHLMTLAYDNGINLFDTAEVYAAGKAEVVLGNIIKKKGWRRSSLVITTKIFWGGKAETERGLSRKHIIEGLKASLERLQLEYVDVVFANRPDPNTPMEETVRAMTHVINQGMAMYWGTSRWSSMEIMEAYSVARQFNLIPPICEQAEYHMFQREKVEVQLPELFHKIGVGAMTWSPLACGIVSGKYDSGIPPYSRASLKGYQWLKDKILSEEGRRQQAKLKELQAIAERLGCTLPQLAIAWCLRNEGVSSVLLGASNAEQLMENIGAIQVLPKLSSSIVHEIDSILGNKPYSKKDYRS

COCCn1nnnc1SCC(=O)N1CCCCC1
inactive: inhibition [1] 1.6% | inhibition of aggregation [2] 4.1% | inhibition [3] 6.2% | fluorescence slope [4] -0.49 | NADPH fluorescence slope [5] -9.6e-06 | slope [6] 0.00458 | outcome [7] | inhibition [8] 17.3% | inhibition [9] 14%
102%: nuclei count [2]
121%: nuclei count [3]
344: cell count [1]

CNC(=O)OC(C)CNS(=O)(=O)c1ccc(C)cc1 (stereo not drawn)
inactive: inhibition [1] 9.8% | inhibition of aggregation [2] 5.2% | inhibition [3] -36.3% | fluorescence slope [4] -0.433 | NADPH fluorescence slope [5] -4.1e-05 | slope [6] 0.00412 | outcome [7] | inhibition [8] 19.5% | inhibition [9] 17.5%
118%: nuclei count [3]
441: cell count [1]
103%: nuclei count [2]

Cc1ccc2nc3c(cc2c1)CN(Cc1ccco1)C(=NCC1CCCO1)S3 (stereo not drawn)
106%: nuclei count [3]
543: cell count [1]
82.4%: nuclei count [2]
inactive: inhibition [1] 0.7% | inhibition of aggregation [2] 28.7% | inhibition [3] -2.1% | fluorescence slope [4] -0.372 | NADPH fluorescence slope [5] -6.6e-05 | slope [6] 0.00724 | outcome [7] | inhibition [8] 13.9% | inhibition [9] 11.5%

COc1ccccc1NC(=O)CSc1nnc(Cn2nnc(-c3ccccc3)n2)n1-c1ccccc1
104%: nuclei count [2]
inactive: inhibition [1] -12.5% | inhibition of aggregation [2] 5.6% | inhibition [3] -50.5% | fluorescence slope [4] -0.452 | NADPH fluorescence slope [5] -5.2e-05 | slope [6] 0.00589 | outcome [7] | inhibition [8] 19.9% | inhibition [9] 14.5%
119%: nuclei count [3]
644: cell count [1]

CCCNC(=O)c1cc(-c2ccco2)on1
389: cell count [1]
88.7%: nuclei count [2]
98.4%: nuclei count [3]
inactive: inhibition [1] -3.9% | inhibition of aggregation [2] -4.1% | inhibition [3] -11.4% | fluorescence slope [4] -0.39 | NADPH fluorescence slope [5] -4.2e-05 | slope [6] 0.0057 | outcome [7] | inhibition [8] -19% | inhibition [9] -154%

Cc1ccc(C(O)c2nc3ccccc3n2C(C)C)cc1 (stereo not drawn)
inactive: inhibition [1] -3.7% | inhibition of aggregation [2] 11% | inhibition [3] 28.8% | fluorescence slope [4] -0.418 | NADPH fluorescence slope [5] -1.7e-05 | slope [6] 0.00388 | outcome [7] | inhibition [8] 20% | inhibition [9] 11.8%
86.7%: nuclei count [3]
304: cell count [1]
91.7%: nuclei count [2]

Cc1csc(NC(=O)c2ccccc2C(=O)O)n1
111%: nuclei count [2]
116%: nuclei count [3]
418: cell count [1]
inactive: inhibition [1] 9% | inhibition of aggregation [2] -16.7% | inhibition [3] -46.7% | fluorescence slope [4] -0.358 | NADPH fluorescence slope [5] -6.8e-05 | slope [6] 0.00549 | outcome [7] | inhibition [8] 5.94% | inhibition [9] 3.54%

Cc1nc2ccc(F)cc2cc1C(=O)NCC1CCCO1 (stereo not drawn)
inactive: inhibition [1] -8.7% | inhibition of aggregation [2] 7.6% | inhibition [3] -34.7% | fluorescence slope [4] -0.432 | NADPH fluorescence slope [5] -4.9e-05 | slope [6] 0.00492 | outcome [7] | inhibition [8] 17.3% | inhibition [9] 27.4%
96.4%: nuclei count [2]
421: cell count [1]
115%: nuclei count [3]

COc1cccc(NC(=O)N2CCCC2C(=O)Nc2ccc3c(c2)OCO3)c1 (stereo not drawn)
57.5%: nuclei count [2]
inactive: inhibition [1] 5.8% | inhibition of aggregation [2] -11.8% | inhibition [3] -117% | fluorescence slope [4] -0.351 | NADPH fluorescence slope [5] -6.1e-05 | slope [6] 0.00477 | outcome [7] | inhibition [8] 13.7% | inhibition [9] 18.8%
106%: nuclei count [3]
649: cell count [1]

COCc1nnc(SCC(=O)NC(C)c2ccccc2)n1-c1ccccc1 (stereo not drawn)
94.3%: nuclei count [2]
308: cell count [1]
inactive: inhibition [1] -1.1% | inhibition of aggregation [2] 5.8% | inhibition [3] -18.5% | fluorescence slope [4] -0.434 | NADPH fluorescence slope [5] -3.6e-05 | slope [6] 0.00455 | outcome [7] | inhibition [8] 14.7% | inhibition [9] 14.9%
101%: nuclei count [3]

CCOc1nc(-c2ccccc2O)nc2ccccc12
104%: nuclei count [2]
inactive: inhibition [1] -3.1% | inhibition of aggregation [2] -11.6% | inhibition [3] -148% | fluorescence slope [4] -0.437 | NADPH fluorescence slope [5] -2.5e-05 | slope [6] 0.00628 | outcome [7] | inhibition [8] 6.19% | inhibition [9] 9.49%
716: cell count [1]
116%: nuclei count [3]

O=C(O)c1ccc(NC(=O)c2cccs2)cc1
464: cell count [1]
117%: nuclei count [3]
89.3%: nuclei count [2]
inactive: inhibition [1] 1.2% | inhibition of aggregation [2] 6.1% | inhibition [3] -75.3% | fluorescence slope [4] -0.362 | NADPH fluorescence slope [5] -2.7e-05 | slope [6] 0.00441 | outcome [7] | inhibition [8] 9.12% | inhibition [9] 13.8%

O=C(NCc1ccco1)c1cccc(S(=O)(=O)N2CCCCC2)c1
323: cell count [1]
112%: nuclei count [2]
inactive: inhibition [1] -3.6% | inhibition of aggregation [2] -3.2% | inhibition [3] -87.1% | fluorescence slope [4] -0.462 | NADPH fluorescence slope [5] 3.8e-05 | slope [6] 0.00571 | outcome [7] | inhibition [8] -13.9% | inhibition [9] -7.47%
120%: nuclei count [3]

O=C(Nc1cccc(OCC(=O)N2CCOCC2)c1)C1CCCCC1
inactive: inhibition [1] 4.9% | inhibition of aggregation [2] 5.7% | inhibition [3] -22.9% | fluorescence slope [4] -0.471 | NADPH fluorescence slope [5] -5.6e-05 | slope [6] 0.0056 | outcome [7] | inhibition [8] 11.4% | inhibition [9] 12.7%
95.1%: nuclei count [2]
94.2%: nuclei count [3]
428: cell count [1]
